Experimental data from ChEMBL document CHEMBL4382285, “Discovery of Novel Retigabine Derivatives as Potent KCNQ4 and KCNQ5 Channel Agonists with Improved Specificity” (ACS Med Chem Lett, 2019).
Activity calls are given as the source filed them. No cut-off for these calls is given here.

Assays:
Assay type in all cases: cell-based
[1] = target: Potassium voltage-gated channel subfamily KQT member 2 (Rattus norvegicus) (UniProt O88943); assay: Effect on voltage-dependent activation of rat KCNQ2 expressed in CHOK1 cells assessed as negative shift in current activation curve at 10 uM by whole cell patch clamp assay
Potassium voltage-gated channel subfamily KQT member 2 (Rattus norvegicus), sequence (O88943 whole entry): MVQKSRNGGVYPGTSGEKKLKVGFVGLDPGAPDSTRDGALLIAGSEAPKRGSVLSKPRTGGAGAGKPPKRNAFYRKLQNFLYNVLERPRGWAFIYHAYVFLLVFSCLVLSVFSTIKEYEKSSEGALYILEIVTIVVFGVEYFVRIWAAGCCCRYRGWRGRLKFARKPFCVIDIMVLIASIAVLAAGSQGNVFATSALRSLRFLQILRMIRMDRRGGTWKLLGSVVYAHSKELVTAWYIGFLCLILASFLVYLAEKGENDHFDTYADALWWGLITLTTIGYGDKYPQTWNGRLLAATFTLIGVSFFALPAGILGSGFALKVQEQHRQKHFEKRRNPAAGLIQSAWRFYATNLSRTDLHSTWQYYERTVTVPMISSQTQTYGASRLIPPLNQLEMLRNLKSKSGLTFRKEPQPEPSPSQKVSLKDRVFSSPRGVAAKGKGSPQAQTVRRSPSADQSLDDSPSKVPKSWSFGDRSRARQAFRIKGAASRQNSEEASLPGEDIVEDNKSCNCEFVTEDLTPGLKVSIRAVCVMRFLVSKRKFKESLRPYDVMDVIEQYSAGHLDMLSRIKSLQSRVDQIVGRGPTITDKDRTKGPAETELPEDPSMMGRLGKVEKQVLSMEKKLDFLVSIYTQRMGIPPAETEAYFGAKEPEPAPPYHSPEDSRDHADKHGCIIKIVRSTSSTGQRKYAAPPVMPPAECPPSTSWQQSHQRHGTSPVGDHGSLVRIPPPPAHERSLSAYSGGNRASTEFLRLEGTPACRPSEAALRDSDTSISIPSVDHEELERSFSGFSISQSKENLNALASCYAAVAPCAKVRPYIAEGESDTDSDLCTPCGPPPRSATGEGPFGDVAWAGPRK

[2] = target: T1, Potassium voltage-gated channel subfamily KQT member 4 (Homo sapiens) (UniProt P56696); assay: Activity at human KCNQ4 expressed in CHOK1 cells assessed as ratio of amplitude of outward current in presence of test compound to amplitude of outward current in absence of test compound at 10 uM at -10 mV by whole cell patch clamp assay
T1 sequence (whole entry): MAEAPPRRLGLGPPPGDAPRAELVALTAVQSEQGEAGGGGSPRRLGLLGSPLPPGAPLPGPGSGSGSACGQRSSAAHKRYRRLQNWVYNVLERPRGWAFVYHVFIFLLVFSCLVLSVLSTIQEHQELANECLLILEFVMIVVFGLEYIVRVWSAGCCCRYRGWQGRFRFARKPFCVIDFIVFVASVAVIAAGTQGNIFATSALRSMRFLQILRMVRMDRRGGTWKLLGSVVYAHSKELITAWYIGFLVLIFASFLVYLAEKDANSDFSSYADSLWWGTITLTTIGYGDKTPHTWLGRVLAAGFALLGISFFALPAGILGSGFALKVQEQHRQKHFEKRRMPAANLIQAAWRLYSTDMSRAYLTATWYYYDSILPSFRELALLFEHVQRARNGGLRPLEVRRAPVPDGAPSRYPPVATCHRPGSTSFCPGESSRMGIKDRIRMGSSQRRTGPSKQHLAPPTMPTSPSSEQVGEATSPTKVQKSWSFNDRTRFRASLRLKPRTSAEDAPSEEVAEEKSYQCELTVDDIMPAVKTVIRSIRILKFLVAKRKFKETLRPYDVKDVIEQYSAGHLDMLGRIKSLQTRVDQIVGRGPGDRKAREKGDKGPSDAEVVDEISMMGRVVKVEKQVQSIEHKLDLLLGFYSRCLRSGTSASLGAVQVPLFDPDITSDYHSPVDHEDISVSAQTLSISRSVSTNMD
How it was run: (§1)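 CHO-K1 cells expressing the channel, whole-cell voltage clamp, compound at 10 μM. Read-out is the outward current ratio I/I0 with and without compound, taken at −10 mV. I/I0 > 1 counts as activation and < 1 as inhibition. More than four cells per compound.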

[3] = target: Voltage-gated potassium channel, KQT; KCNQ2(Kv7.2)/KCNQ3(Kv7.3) (Homo sapiens, UniProt O43526+O43525); assay: Agonist activity at KCNQ2/KCNQ3 (unknown origin) expressed in CHOK1 cells assessed as increase in amplitude of outward current at 10 uM by whole cell patch clamp assay relative to control
Voltage-gated potassium channel, KQT; KCNQ2(Kv7.2)/KCNQ3(Kv7.3), sequence (O43526 whole entry): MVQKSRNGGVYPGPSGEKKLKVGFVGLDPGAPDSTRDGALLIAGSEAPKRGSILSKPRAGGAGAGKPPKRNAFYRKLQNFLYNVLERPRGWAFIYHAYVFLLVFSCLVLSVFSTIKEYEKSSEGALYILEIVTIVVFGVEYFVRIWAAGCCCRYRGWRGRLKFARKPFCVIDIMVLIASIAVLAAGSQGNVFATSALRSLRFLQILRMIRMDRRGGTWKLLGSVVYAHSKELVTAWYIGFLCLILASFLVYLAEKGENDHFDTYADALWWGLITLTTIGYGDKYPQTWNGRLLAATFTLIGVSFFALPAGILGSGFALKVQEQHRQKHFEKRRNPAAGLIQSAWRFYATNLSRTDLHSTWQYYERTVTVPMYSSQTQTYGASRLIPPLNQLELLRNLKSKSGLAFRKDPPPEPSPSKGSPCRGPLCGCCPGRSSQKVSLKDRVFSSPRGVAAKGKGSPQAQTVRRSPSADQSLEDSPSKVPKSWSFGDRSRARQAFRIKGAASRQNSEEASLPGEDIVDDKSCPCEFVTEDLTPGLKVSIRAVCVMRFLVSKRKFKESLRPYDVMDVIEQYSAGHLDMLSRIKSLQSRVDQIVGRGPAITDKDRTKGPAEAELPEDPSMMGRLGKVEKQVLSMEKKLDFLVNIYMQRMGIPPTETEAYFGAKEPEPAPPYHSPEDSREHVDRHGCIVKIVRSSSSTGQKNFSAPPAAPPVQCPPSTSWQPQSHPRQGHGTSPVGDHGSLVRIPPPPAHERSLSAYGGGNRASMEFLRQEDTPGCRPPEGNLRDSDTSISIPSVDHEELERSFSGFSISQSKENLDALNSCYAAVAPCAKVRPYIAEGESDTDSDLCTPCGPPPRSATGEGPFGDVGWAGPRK
Voltage-gated potassium channel, KQT; KCNQ2(Kv7.2)/KCNQ3(Kv7.3), sequence (O43525 whole entry): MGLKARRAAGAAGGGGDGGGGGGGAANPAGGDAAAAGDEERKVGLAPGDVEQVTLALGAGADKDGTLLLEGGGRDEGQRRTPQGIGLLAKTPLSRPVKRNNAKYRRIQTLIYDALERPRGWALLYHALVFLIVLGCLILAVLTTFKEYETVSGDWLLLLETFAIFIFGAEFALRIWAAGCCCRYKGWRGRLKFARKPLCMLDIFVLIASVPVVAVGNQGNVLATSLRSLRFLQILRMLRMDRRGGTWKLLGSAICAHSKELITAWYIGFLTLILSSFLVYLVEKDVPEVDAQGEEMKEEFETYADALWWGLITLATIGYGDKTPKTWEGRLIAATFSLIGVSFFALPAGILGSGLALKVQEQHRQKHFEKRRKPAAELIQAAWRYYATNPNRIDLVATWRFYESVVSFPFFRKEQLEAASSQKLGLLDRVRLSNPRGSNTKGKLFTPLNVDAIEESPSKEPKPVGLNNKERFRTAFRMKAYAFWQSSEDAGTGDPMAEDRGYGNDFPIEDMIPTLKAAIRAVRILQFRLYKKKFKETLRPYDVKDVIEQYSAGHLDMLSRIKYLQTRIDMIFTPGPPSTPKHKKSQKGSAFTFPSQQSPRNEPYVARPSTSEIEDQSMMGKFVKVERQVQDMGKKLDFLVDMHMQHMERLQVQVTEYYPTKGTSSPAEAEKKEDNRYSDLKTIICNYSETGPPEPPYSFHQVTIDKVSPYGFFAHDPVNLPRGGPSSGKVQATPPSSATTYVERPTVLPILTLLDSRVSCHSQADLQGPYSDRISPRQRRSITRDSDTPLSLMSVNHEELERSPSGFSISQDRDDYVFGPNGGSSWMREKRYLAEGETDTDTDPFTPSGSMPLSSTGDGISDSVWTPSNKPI
How it was run: (§2)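 Individual KCNQ subtypes and KCNQ2/3 heteromers transfected into CHO cells, whole-cell recording before and after 10 μM compound. Cells held at −80 mV, stepped from −90 to +60 mV in 10 mV increments for 1500 ms, then to −120 mV for 500 ms. Currents compared at −10 and +60 mV.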

[4] = target: Potassium voltage-gated channel subfamily KQT member 2 (Rattus norvegicus) (UniProt O88943); assay: Activity at rat KCNQ2 expressed in CHOK1 cells assessed as ratio of amplitude of outward current in presence of test compound to amplitude of outward current in absence of test compound at 10 uM at -10 mV by whole cell patch clamp assay; how it was run: as §1
[5] = target: T1, Potassium voltage-gated channel subfamily KQT member 4 (Homo sapiens); assay: Effect on voltage-dependent activation of human KCNQ4 expressed in CHOK1 cells assessed as negative shift in current activation curve at 10 uM by whole cell patch clamp assay
[6] = target: T2, Potassium voltage-gated channel subfamily KQT member 2 (Rattus norvegicus, UniProt O88943); assay: Agonist activity at rat KCNQ2 expressed in CHOK1 cells by whole cell patch clamp assay
T2 sequence (O88943 whole entry): as the sequence (O88943 whole entry) above
How it was run: (§3)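 Concentration–response by whole-cell voltage clamp in CHO-K1 cells transiently expressing the homomeric channel. EC50 and Hill coefficient come from fitting outward currents recorded across the tested concentrations.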

[7] = target: Potassium voltage-gated channel subfamily KQT member 2 (Rattus norvegicus) (UniProt O88943); assay: Inhibition of rat homomeric KCNQ2 expressed in CHOK1 cells assessed as effect on outward current amplitude at 30 uM by whole cell patch clamp assay
How it was run: (§4)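 Homomeric KCNQ2 in CHO-K1 cells, whole-cell voltage clamp, compound applied over 1–30 μM. Change in outward current amplitude was read against the pre-drug current, including at 30 μM.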

[8] = target: T2, Potassium voltage-gated channel subfamily KQT member 2; assay: Activation of rat homomeric KCNQ2 expressed in CHOK1 cells assessed as outward current amplitude up to 30 uM by whole cell patch clamp assay; how it was run: as §4
[9] = target: T3, Potassium voltage-gated channel subfamily KQT member 5 (Homo sapiens, UniProt Q9NR82); assay: Activity at human KCNQ5 expressed in CHOK1 cells assessed as ratio of amplitude of outward current in presence of test compound to amplitude of outward current in absence of test compound at 10 uM at -10 mV by whole cell patch clamp assay; how it was run: as §1
T3 sequence (Q9NR82 whole entry): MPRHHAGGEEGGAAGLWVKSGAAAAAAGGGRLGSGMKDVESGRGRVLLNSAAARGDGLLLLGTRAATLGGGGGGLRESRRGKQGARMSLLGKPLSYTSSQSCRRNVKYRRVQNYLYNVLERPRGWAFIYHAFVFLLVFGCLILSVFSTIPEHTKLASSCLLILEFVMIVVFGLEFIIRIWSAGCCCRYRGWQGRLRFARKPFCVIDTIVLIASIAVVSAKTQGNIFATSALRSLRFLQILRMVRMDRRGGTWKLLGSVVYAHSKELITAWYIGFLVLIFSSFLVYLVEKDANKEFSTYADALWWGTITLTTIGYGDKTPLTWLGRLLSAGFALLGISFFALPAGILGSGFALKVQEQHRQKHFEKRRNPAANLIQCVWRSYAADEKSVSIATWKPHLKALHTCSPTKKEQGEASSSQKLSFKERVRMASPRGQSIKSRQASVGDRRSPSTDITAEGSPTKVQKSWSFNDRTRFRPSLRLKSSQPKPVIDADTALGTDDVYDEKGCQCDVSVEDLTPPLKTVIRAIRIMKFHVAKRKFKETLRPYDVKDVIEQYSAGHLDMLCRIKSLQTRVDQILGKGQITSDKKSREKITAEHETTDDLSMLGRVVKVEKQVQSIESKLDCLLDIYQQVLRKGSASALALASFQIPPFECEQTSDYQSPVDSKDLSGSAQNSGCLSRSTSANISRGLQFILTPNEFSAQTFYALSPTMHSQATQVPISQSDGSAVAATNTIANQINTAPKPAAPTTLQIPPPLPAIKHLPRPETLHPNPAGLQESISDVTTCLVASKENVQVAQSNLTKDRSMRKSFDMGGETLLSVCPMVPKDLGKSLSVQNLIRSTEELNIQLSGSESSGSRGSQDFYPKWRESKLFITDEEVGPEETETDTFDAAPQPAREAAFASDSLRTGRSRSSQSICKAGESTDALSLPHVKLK

[10] = target: T1, Potassium voltage-gated channel subfamily KQT member 4 (Homo sapiens); assay: Channel opening activity at human KCNQ4 expressed in CHOK1 cells at 10 uM at -60 mV by whole cell patch clamp assay
[11] = target: T4, Potassium voltage-gated channel subfamily KQT member 3 (Rattus norvegicus, UniProt O88944); assay: Agonist activity at rat KCNQ3 expressed in CHOK1 cells assessed as increase in amplitude of outward current at 10 uM by whole cell patch clamp assay relative to control; how it was run: as §2
T4 sequence (O88944 whole entry): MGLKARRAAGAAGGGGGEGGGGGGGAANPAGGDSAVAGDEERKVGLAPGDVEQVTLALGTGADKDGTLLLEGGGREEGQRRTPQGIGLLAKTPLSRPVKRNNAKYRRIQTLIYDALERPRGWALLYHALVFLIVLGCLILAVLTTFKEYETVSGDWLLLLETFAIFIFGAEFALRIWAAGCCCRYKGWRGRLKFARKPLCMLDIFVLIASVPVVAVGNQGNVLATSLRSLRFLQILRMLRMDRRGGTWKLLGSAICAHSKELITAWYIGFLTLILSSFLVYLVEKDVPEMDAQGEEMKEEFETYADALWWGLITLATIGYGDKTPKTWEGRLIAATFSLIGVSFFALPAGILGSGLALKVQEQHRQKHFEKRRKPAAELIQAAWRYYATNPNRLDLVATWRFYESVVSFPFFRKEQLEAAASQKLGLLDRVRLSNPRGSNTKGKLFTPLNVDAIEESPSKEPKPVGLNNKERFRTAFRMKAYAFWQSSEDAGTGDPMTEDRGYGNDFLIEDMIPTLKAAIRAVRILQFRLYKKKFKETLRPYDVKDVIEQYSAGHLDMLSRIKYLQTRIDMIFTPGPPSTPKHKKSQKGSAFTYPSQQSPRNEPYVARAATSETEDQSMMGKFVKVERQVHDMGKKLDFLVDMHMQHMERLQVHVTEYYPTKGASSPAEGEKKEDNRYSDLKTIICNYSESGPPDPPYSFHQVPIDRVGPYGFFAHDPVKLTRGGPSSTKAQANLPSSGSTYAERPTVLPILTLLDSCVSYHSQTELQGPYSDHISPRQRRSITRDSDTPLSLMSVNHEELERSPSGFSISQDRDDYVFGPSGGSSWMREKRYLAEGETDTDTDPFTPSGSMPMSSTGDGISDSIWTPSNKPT

[12] = target: T5, Potassium voltage-gated channel subfamily KQT member 4 (Homo sapiens, UniProt P56696); assay: Agonist activity at human KCNQ4 expressed in CHOK1 cells by whole cell patch clamp assay; how it was run: as §3
T5 sequence (P56696 whole entry): T1 sequence (whole entry)

[13] = target: Potassium voltage-gated channel subfamily KQT member 2 (Rattus norvegicus) (UniProt O88943); assay: Channel opening activity at rat KCNQ2 expressed in CHOK1 cells at 10 uM at -60 mV by whole cell patch clamp assay
[14] = target: T3, Potassium voltage-gated channel subfamily KQT member 5; assay: Agonist activity at human KCNQ5 expressed in CHOK1 cells by whole cell patch clamp assay; how it was run: as §3
[15] = target: Potassium voltage-gated channel subfamily KQT member 2 (Rattus norvegicus) (UniProt O88943); assay: Inhibition of rat KCNQ2 expressed in CHOK1 cells at 10 uM at -10 mV by whole cell patch clamp assay relative to control; how it was run: as §1

SMILES	Ratio [2]	Ratio [4]	Ratio [9]	other results
C#CCN(Cc1ccc(F)cc1)c1ccc(NC(=O)OCC)c(NC(=O)OC(C)(C)C)c1	6.37	1.16	4.58	Activity [1]: inactive; fold change (FC) [3]: 1.5; Activity [5]: inactive; EC50 [6]: > 30000 nM; inhibition [7]: Active; Activity [8]: Not Active; Activity [10]: inactive; fold change (FC) [11]: 1.5; EC50 [12]: 780 nM; Activity [13]: inactive; EC50 [14]: 1680 nM
CCOC(=O)Nc1ccc(N(CC#Cc2ccccc2)Cc2ccc(F)cc2)cc1NC(=O)OCC	1.54	1.26	1.13	–
CCOC(=O)Nc1ccc(N(CC=C(C)C)Cc2ccc(F)cc2)cc1NC(=O)OCC	3.63	0.66	1.37	–
C#CCN(Cc1ccc(F)cc1)c1ccc(NC(=O)OCC)c(NC(=O)OCCC)c1	3.95	1.07	5.81	–
C#CCN(Cc1ccc(F)cc1)c1ccc(NC(=O)OCC)c(NC(=O)OCC=C)c1	3.68	0.96	4.67	–
C/C=C(\C)CN(Cc1ccc(F)cc1)c1ccc(NC(=O)OCC)c(NC(=O)OCC)c1	2.36	0.85	1.28	–
C#CCN(Cc1ccc(F)cc1)c1ccc(NC(=O)OC(C)C)c(NC(=O)OC(C)C)c1	1.33	0.35	3.11	–
CCOC(=O)Nc1ccc(NCc2ccc(F)cc2)cc1N [EZOGABINE]	–	1.6	–	Activity [1]: 20 to 30 mV; Activity [5]: 20 to 30 mV; EC50 [6]: 2170 nM; EC50 [12]: 5900 nM; EC50 [14]: 3450 nM
C#CCN(Cc1ccc(F)cc1)c1ccc(NC(=O)OC)c(NC(=O)OC)c1	4.77	1.37	2.89	–
C#CCN(Cc1ccc(F)cc1)c1ccc(NC(=O)OC(C)(C)C)c(NC(=O)OC(C)(C)C)c1	3.05	1	5.32	EC50 [6]: > 30000 nM; EC50 [12]: 2030 nM; EC50 [14]: 2430 nM
C#CCN(Cc1ccc(F)cc1)c1ccc(NC(=O)OC2CC2)c(NC(=O)OC2CC2)c1	1.51	0.64	2.55	–
C#CCN(Cc1ccc(F)cc1)c1ccc(NC(=O)OCC(C)C)c(NC(=O)OCC(C)C)c1	1.52	0.83	1.73	–
C#CCN(Cc1ccc(F)cc1)c1ccc(NC(=O)OCC=C)c(NC(=O)OCC=C)c1	2.21	0.67	5.26	–
C#CCN(Cc1ccc(F)cc1)c1ccc(NC(=O)OCC)c(NC(=O)OC(C)C)c1	5.01	0.94	5.71	–
C/C=C/CN(Cc1ccc(F)cc1)c1ccc(NC(=O)OCC)c(NC(=O)OCC)c1	1.85	0.87	1.36	–
C#CCN(Cc1ccc(F)cc1)c1ccc(NC(=O)Oc2ccccc2)c(NC(=O)Oc2ccccc2)c1	1.22	0.91	1.16	–
C#CCN(Cc1ccc(F)cc1)c1ccc(NC(=O)OC2CCCC2)c(NC(=O)OC2CCCC2)c1	0.88	0.21	1.25	–
C#CCN(Cc1ccc(F)cc1)c1ccc(NC(=O)OCC)c(NC(=O)OCc2ccccc2)c1	1.27	0.97	2.57	–
C=CCN(Cc1ccc(F)cc1)c1ccc(NC(=O)OCC)c(NC(=O)OCC)c1	–	0.3	1.49	inhibition [15]: 70%
C#CCN(Cc1ccc(F)cc1)c1ccc(NC(=O)OC(C)(C)C)c(NC(=O)OCC)c1	7.71	1.07	4.59	EC50 [6]: > 30000 nM; EC50 [12]: 1420 nM; EC50 [14]: 1370 nM
C#CCN(Cc1ccc(F)cc1)c1ccc(NC(=O)OCC)c(NC(=O)OCC(C)C)c1	5.19	1.04	4.84	–
C#CCN(Cc1ccc(F)cc1)c1ccc(NC(=O)OCCC)c(NC(=O)OCCC)c1	2.58	0.78	2.75	–
CCOC(=O)Nc1ccc(N(CC2=CCCCC2)Cc2ccc(F)cc2)cc1NC(=O)OCC	1.49	1.19	1.05	–
C#CCN(Cc1ccc(F)cc1)c1ccc(NC(=O)OCC)c(NC(=O)OCCCC)c1	4.16	1.06	3.62	–
C#CCN(Cc1ccc(F)cc1)c1ccc(NC(=O)OCCCC)c(NC(=O)OCCCC)c1	2.75	0.77	4.13	–
C#CCN(Cc1ccc(F)cc1)c1ccc(NC(=O)OC2CCC2)c(NC(=O)OC2CCC2)c1	1.21	0.26	1.33	–
C#CCN(Cc1ccc(F)cc1)c1ccc(NC(=O)OCC)c(NC(=O)OC)c1	2.56	0.61	3.34	–
C#CCN(Cc1ccc(F)cc1)c1ccc(NC(=O)OCc2ccccc2)c(NC(=O)OCc2ccccc2)c1	3.02	1.25	3.57	–
